Data as given in ChEMBL document CHEMBL2010800, “Methoxychalcone inhibitors of androgen receptor translocation and function” (Bioorg Med Chem Lett, 2012).
pIC50: −log10 of the molar value. The source made the active and inactive calls. No cut-off for these calls is given here.

Assays:
[1] = molecular target: T1, Androgen receptor (Homo sapiens) (UniProt P10275); assay: Antagonist activity at androgen receptor in human LNCAP cells assessed as inhibition of R1881-induced prostate specific antigen mRNA expression after 20 hrs by real time RT-PCR analysis relative to control; type: functional, cell-based
T1 sequence (whole entry): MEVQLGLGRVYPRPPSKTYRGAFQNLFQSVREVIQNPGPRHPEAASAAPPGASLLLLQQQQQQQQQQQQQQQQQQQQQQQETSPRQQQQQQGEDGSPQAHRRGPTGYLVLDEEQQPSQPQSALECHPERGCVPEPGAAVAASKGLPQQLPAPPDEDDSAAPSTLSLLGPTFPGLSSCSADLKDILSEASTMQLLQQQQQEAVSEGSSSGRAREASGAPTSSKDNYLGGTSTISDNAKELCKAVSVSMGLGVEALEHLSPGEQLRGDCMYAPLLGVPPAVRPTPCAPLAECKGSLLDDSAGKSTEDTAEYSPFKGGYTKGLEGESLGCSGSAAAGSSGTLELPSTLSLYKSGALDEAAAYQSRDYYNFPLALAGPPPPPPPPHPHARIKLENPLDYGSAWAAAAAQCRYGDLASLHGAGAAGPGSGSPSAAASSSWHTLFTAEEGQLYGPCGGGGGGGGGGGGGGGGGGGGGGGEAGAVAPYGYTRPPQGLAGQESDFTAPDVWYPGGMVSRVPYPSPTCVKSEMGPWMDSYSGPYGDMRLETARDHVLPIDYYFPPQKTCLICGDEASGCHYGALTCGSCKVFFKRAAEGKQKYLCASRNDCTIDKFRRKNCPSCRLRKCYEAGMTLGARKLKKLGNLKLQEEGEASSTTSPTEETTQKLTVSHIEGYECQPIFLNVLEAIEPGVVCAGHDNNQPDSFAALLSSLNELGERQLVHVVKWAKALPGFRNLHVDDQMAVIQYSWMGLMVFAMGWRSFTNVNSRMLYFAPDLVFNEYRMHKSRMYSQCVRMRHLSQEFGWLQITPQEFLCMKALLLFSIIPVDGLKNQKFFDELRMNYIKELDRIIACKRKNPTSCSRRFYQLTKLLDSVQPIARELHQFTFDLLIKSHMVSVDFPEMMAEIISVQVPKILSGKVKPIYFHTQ
How it was run: (§1)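 LNCaP cells were first kept 3 days in phenol red-free RPMI 1640 with 10% charcoal-stripped FBS and 1% antibiotic-antimycotic. They were then exposed for 20 hr to compound at 10, 5 or 1 μM together with 0.5 nM R1881. PSA and TMPRSS2 mRNA were quantified by real-time RT-PCR against DMSO-treated controls.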

[2] = molecular target: T1, Androgen receptor (Homo sapiens); assay: Antagonist activity at androgen receptor in human LNCAP cells assessed as inhibition of R1881-induced transmembrane protease serine 2 mRNA expression after 20 hrs by real time RT-PCR analysis; type: functional, cell-based; how it was run: as §1
[3] = molecular target: T1, Androgen receptor (Homo sapiens); assay: Antagonist activity at androgen receptor in human LNCAP cells assessed as decrease in prostate specific antigen mRNA level at 2.5 uM after 20 hrs by real time RT-PCR analysis; type: functional, cell-based
How it was run: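 LNCaP prostate cancer cells (AR carries T877A ligand-binding-domain mutation) exposed to compound at 2.5 μM for 20 hr; PSA mRNA quantified by real-time RT-PCR and expressed relative to DMSO-treated control cells set to 1; mean values, n = 3.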

[4] = molecular target: T1, Androgen receptor (Homo sapiens); assay: Agonist activity at androgen receptor in human LNCAP cells assessed as potentiation of R1881-induced prostate specific antigen mRNA expression at 1 uM after 20 hrs by real time RT-PCR analysis; type: functional, cell-based; how it was run: as §1
[5] = molecular target: T1, Androgen receptor (Homo sapiens); assay: Agonist activity at androgen receptor in human LNCAP cells assessed as potentiation of R1881-induced transmembrane protease serine 2 mRNA expression at 1 uM after 20 hrs by real time RT-PCR analysis; type: functional, cell-based; how it was run: as §1
Androgen receptor [6] = molecular target: T2, Androgen receptor (Homo sapiens, UniProt P10275); assay: Antagonist activity at androgen receptor in human LNCAP cells assessed as decrease in prostate specific antigen mRNA level after 20 hrs by real time RT-PCR analysis
T2 sequence (P10275 whole entry): T1 sequence (whole entry)

Androgen receptor [7] = molecular target: T2, Androgen receptor; assay: Antagonist activity at androgen receptor in human LNCAP cells assessed as decrease in transmembrane protease serine 2 mRNA level after 20 hrs by real time RT-PCR analysis
LNCaP = assay: Cytotoxicity against human LNCAP cells after 3 days; type: functional, cell-based; details: 72 h
[8] = molecular target: T1, Androgen receptor (Homo sapiens); details: LNCaP, 10 uM
[9] = molecular target: T1, Androgen receptor (Homo sapiens); details: LNCaP, 10 uM; remark: listed apart in the source
[10] = molecular target: T1, Androgen receptor (Homo sapiens); details: LNCaP, 10 uM; remark: listed apart in the source
[11] = molecular target: T1, Androgen receptor (Homo sapiens); details: LNCaP, 10 uM; remark: listed apart in the source
[12] = molecular target: T1, Androgen receptor (Homo sapiens); details: LNCaP, 10 uM; remark: listed apart in the source

Row | SMILES | inhibition [1] | inhibition [2] | inhibition [3] [%] | also measured
1 | COc1ccc(C(=O)/C=C/c2ccc(C#N)cc2)cc1OC | Dose-dependent effect | Dose-dependent effect | 85 | 
2 | COc1ccc(C(=O)/C=C/c2cccc([N+](=O)[O-])c2)c(OC)c1OC | Dose-dependent effect | Dose-dependent effect | 84 | Activity [4]: Active; Activity [5]: Active
3 | COc1ccccc1C(=O)/C=C/c1ccccc1 |  |  | 63 | 
4 | COc1cccc(OC)c1C(=O)/C=C/c1ccc([N+](=O)[O-])cc1 |  |  | 90 | 
5 | COc1ccc(C(=O)/C=C/c2ccc([N+](=O)[O-])cc2)c(OC)c1OC | Dose-dependent effect | Dose-dependent effect | 84 | 
6 | COc1ccc(OC)c(C(=O)/C=C/c2ccc(C#N)cc2)c1 |  |  | 82 | 
7 | COc1ccccc1C(=O)/C=C/c1ccccc1C(F)(F)F |  |  | 94 | 
8 | COc1cccc(OC)c1C(=O)/C=C/c1ccccc1C(F)(F)F |  |  | 87 | 
9 | COc1ccc(C(=O)/C=C/c2cccc(C(F)(F)F)c2)c(OC)c1OC |  |  | 81 | 
10 | COc1cccc(OC)c1C(=O)/C=C/c1cccc([N+](=O)[O-])c1 |  |  | 85 | 
11 | COc1cccc(OC)c1C(=O)/C=C/c1ccc([N+](=O)[O-])cc1[N+](=O)[O-] |  |  | 81 | 
12 | COc1ccccc1C(=O)/C=C/c1ccccc1[N+](=O)[O-] | Dose-dependent effect | Dose-dependent effect | 94 | pIC50 (Androgen receptor [6]): 6.22; pIC50 (Androgen receptor [7]): 6.12; pIC50 (LNCaP): 5.47; inhibition [8]: 99%; inhibition [9]: 89%; inhibition [10]: Active; inhibition [11]: Active; inhibition [12]: Dose-dependent effect
13 | COc1ccc(C(=O)/C=C/c2ccc([N+](=O)[O-])cc2)cc1OC | Dose-dependent effect | Dose-dependent effect |  | 
